Compounds with a hit are over-represented: about 3.5% of the library has one in this group of screens.
FXIa inh 1536 = blocks human coagulation factor XIa protease activity; P03951; purified FXIa, Boc-Glu-Ala-Arg-AMC fluorogenic substrate; inhibition, % at 5 µM; 0.14% of 220,000 active; AID 798;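 active = inhibition of at least 40%; inactive = inhibition below 40%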;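 also: fluorescence of freed AMC excited at 355 nm; 0% = enzyme without compound and 100% = no enzyme blank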
KLK5 inh = inhibitors of human kallikrein 5. Q9Y337. recombinant hK5, fluorogenic AMC substrate cleavage. inhibition, % at 5 µM. 0.59% of 210,000 active;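 active = inhibition of 40% or more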;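 also: 0% = enzyme controls without compound and 100% = no-enzyme blanks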
STAT3 activator = activators of IL-6 induced STAT3 signaling; AID 871; 0.91% of 190,000 active; U3A cells, IL-6 STAT3-luciferase reporter, luminescence; 100% = signal with IL-6 EC80 alone; activation (% of control), % at 5.6 µM;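 active = activation above the screen-wide mean of compound activation plus 3 SD, cut at about 130% in these data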;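 also: 0% = background luminescence of wells with medium and substrate only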
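system = STAT3-luciferase reporter U3A cells | reagent = IL-6 stimulus at 33 ng/mL final | timing = 1 h compound pre-exposure, 6 h IL-6 stimulation, 37 °C | measured by = luminescence | evaluation = % activation versus median of IL-6-stimulated wells | control set = IL-6-only wells as 100% reference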
AHR activator = activators of human aryl hydrocarbon receptor; P35869; AHR-responsive luciferase reporter cells, luminescence; activation, % at 5 µM; 2.5% of 320,000 active; in the data active = activation above about 47%;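 also: 0% = vehicle wells and 100% = reference agonist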
Thrombin inh = thrombin (human) inhibition; P00734; alpha-thrombin, Boc-VPR-AMC fluorogenic substrate cleavage; AID 1046; inhibition, % at 5 µM; 0.26% of 220,000 active;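 active = inhibition at or above 40%; inactive = inhibition below 40%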;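 also: 0% = enzyme with no compound and 100% = wells without enzyme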
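System: human alpha-thrombin protein; Compound dosing: one concentration per compound, 5 µM, with 0.2% DMSO; Timing: reaction at room temperature; Technique: AMC fluorescence, 355/460 nm; Controls: enzyme without compound as high, wells lacking enzyme as low.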
FXIIa inh 1536 = inhibitors of human coagulation factor XIIa | P00748 | purified FXIIa, Boc-QGR-AMC fluorogenic substrate, 2 h | inhibition, % at 5 µM | 0.3% of 220,000 active; in the data active = inhibition above about 40%;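 also: 0% = enzyme with no compound and 100% = blank without enzyme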
Target sequence (P00748 20-372 limits assumed): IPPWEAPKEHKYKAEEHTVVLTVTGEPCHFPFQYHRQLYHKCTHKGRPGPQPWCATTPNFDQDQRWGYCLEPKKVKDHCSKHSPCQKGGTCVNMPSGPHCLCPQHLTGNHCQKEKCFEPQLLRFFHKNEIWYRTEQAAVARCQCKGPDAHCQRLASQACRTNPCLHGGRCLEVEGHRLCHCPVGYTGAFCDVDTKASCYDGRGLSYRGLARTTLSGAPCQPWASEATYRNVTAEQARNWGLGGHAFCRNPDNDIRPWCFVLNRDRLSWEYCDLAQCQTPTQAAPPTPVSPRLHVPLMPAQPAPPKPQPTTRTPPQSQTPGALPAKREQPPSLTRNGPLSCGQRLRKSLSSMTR
Target sequence (P00748 373-615 limits assumed): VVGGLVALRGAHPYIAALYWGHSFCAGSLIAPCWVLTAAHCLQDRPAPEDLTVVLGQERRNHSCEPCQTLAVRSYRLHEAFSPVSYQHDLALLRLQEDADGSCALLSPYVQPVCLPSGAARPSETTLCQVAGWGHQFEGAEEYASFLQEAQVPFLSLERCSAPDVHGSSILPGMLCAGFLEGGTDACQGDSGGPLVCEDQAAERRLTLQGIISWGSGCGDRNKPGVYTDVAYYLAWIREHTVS
Starred values were filed as active, the others as inactive; . = not tested or not shown.

SMILES	FXIa inh 1536	KLK5 inh	STAT3 activator	AHR activator	Thrombin inh	FXIIa inh 1536
O=C(Nc1ccc2c(c1)OCO2)c1ccc(Br)o1	4	-27	118	129*	-9	2
O=C(CN1CCCc2ccccc21)N/N=C/c1ccc(O)cc1O	-3	-13	111	53*	-4	1
COC(=O)c1c(C(=O)OC)c2ccncn2c1Cl	9	-20	95	74*	-2	18
CSCCC(NS(=O)(=O)c1c(Cl)cccc1Cl)C(=O)O (stereo unspecified)	-5	-3	104	-2	-13	0
FC(F)C(F)(F)C(F)(F)C(F)(F)c1cc(-c2ccccc2)n[nH]1	50*	-11	99	11	1	50*
CC(=O)NNC(=S)NC(=O)c1ccccc1	21	8	95	5	43*	42*
O=C1CNCc2[nH]c3ccccc3c2N1c1ccccc1	1	4	109	54*	0	11
COCCn1c(=NC(=O)CCS(=O)(=O)c2ccccc2)sc2cc(C(=O)OC)ccc21	.	.	.	0	.	.
COc1ccc(-c2sc3cc4c(cc3c2C#CC2(N)CCCCC2)OCO4)cc1	.	.	.	66*	.	.
COc1cc(OC)cc(C(=O)O/N=C(\N)c2cccc(C)c2)c1	.	.	.	41	.	.
CSCCC(NC(=O)c1ccco1)C(=O)O (stereo unspecified)	2	-13	98	-1	0	-9
O=C(N/N=C/c1cccc([N+](=O)[O-])c1)c1cnccn1	4	-24	96	54*	-1	8
C=CCn1c(=NC(=O)C2CC2)sc2cc(NC(C)=O)ccc21	0	-1	123	62*	-2	4
Cc1[nH]c2ccccc2c1C(=O)C(=O)NCc1ccncc1	.	.	.	10	.	.
CN(C)S(=O)(=O)c1ccc(NC(=O)N2CCN(c3ccccc3)CC2)cc1	2	-14	93	1	3	18
CC(C)c1ccc(C(=O)NCCCN(C)C)cc1	-5	-11	97	8	-7	3
Cc1c(Cl)cnc(NC(=O)COC(=O)c2cccs2)c1Cl	.	.	.	2	.	.
Cc1c(NC(=O)c2cccc(NC(=O)Cc3ccc(F)cc3)c2)c(=O)n(-c2ccccc2)n1C	.	.	.	1	.	.
O=C(Nc1ccc(N2CCN(C(=O)c3ccccc3)CC2)cc1)c1cc2ccccc2o1	-6	2	50	-15	-12	-6
COc1cccc(NC(=O)C(=O)N/N=C/c2cc(C)n(-c3ccc(Cl)c(Cl)c3)c2C)c1	-12	-72	96	-2	1	6
Cc1ccc(C)c(OCC(O)CN2C(C)CCCC2C)c1 (stereo unspecified)	-14	-22	103	7	-12	-8
Cc1ccc2c(c1)=C(c1sc(N(C)c3ccc(O)cc3)nc1O)C(=O)N=2	.	.	.	4	.	.
COCCCNC(=O)CS(=O)(=O)Cc1nc(-c2cccc(OC)c2)oc1C	2	-14	110	-1	2	14
N#Cc1c(NC(=O)c2cccnc2)sc2c1CCC2	16	-1	101	44	1	31
CCOC(=O)Cc1csc(N/N=C/c2cccc([N+](=O)[O-])c2)n1	.	.	.	-6	.	.
SMILES	FXIa inh 1536	KLK5 inh	STAT3 activator	AHR activator	Thrombin inh	FXIIa inh 1536
CCOC(=O)c1nn(-c2ccc(F)cc2)c(=O)c(C#N)c1C	.	.	.	0	.	.
CCCCn1c(N)c(N(CC)C(=O)c2cc3c(s2)CCCCC3)c(=O)[nH]c1=O	.	.	.	0	.	.
CN(C)c1ccc(C(CNS(=O)(=O)c2ccc(F)cc2)c2c[nH]c3ccccc23)cc1 (stereo unspecified)	-1	-21	122	57*	-2	7
CCC(C)(C)NC(=O)Cc1ccc(Cl)cc1	1	-11	104	0	-3	4
Clc1ccc2nc(-c3ccc4c(c3)OCO4)cn2c1	-3	.	29	23	-7	0
Cc1nc(-c2ccccc2)sc1-c1ccn[nH]1	-12	-11	81	12	-16	0
Cc1ccc(C)c(S(=O)(=O)/N=C2\C=C(NS(=O)(=O)c3ccccc3)C(=O)c3ccccc32)c1	.	.	.	74*	.	.
Cc1ccc(NC(=O)/C(CN(C)C)=N\O)cc1	16	11	105	19	-1	42*
C/C(=N\NC(=O)CNc1cccc(C)c1)c1ccc(Br)s1	3	-17	98	71*	-12	10
O=C1CCC(C(=O)Nc2cccc3ccccc23)N1 (stereo unspecified)	6	62*	105	8	104*	-2
CCOC(=O)N1CCC(NC(=O)c2cc3c(-c4ccccc4F)nn(C)c3s2)CC1	8	0	82	1	0	15
Cc1ccc(C(=O)COC(=O)C2CC3CCCC(C2)C3=O)cc1[N+](=O)[O-] (stereo unspecified)	.	.	.	0	.	.
O=C(N/N=C/c1cc2c(cc1[N+](=O)[O-])OCO2)c1cccnc1	0	1	.	51*	-4	9
CCCN1CCN(CCNC(=O)Nc2cc(C)ccc2C)CC1	.	.	.	1	.	.
COCCOc1ccc(C(F)(F)F)cc1NC(=O)c1ccc(C(F)(F)F)cc1	1	-3	96	70*	5	7
COc1ccc2c(C)cc(SCC(=O)c3ccc4c(c3)OCO4)nc2c1	6	4	127	65*	12	19
O=c1[nH]c(CSc2nc3ccccc3[nH]2)nc2c1cnn2-c1ccccc1	4	-36	87	1	-3	13
O=C(Nc1cc(Cl)cc(Cl)c1)c1cnn2cccnc12	12	69*	94	15	24	18
COc1cccc(NC(=O)COC(=O)C2CC3CCCC(C2)C3=O)c1 (stereo unspecified)	.	.	.	1	.	.
CC(C)N(C)Cc1nnnn1CC(=O)N(C)Cc1cccc(Cl)c1	.	.	.	-1	.	.
Cc1cnc(NC(=O)CCCSc2nc3ccccc3s2)s1	12	11	135*	17	0	16
Cc1c(/C=N/Nc2nc3ccccc3[nH]2)c2ccccc2n1C	1	-2	.	108*	-3	0
CCCc1cc(=O)oc2cc3occ(C)c3cc12	4	-2	96	47*	2	14
C=C(C)COc1ccc(-c2ncncc2Oc2ccc(OC)cc2)c(O)c1	11	43*	95	14	10	20
O=C(O)c1ccc(/C=N/NC(=O)c2ccc3c(c2)OCCO3)cc1	.	.	.	4	.	.
Cc1cccc(NC(=O)c2ccc(Cl)c(NC(=O)c3ccncc3)c2)c1C	-5	-8	95	-1	-10	0
COc1ccccc1Nc1ncccc1[N+](=O)[O-]	.	.	.	53*	.	.
OCC[C@H]1C[C@@H](O)[C@H](O)[C@]2(Cc3ccccc3CCO2)O1	.	.	.	1	.	.

Source: PubChem BioAssay
